MIC data for 20 molecules are collected here from ChEMBL document CHEMBL1138673, “Bulky nonproteinogenic amino acids permit the design of very small and effective cationic antibacterial peptides” (2004).

Converted amounts (≈) assume the structure as drawn. Square brackets hold non-standard residues; d marks the D form. Peptide text beside a SMILES is read from it. * marks the point of attachment. Phe(4-tBu) = CC(C)(C)c1ccc(C[C@H](N)C(=O)O)cc1; Bip = N[C@@H](Cc1ccc(-c2ccccc2)cc1)C(=O)O; tBuAla = CC(C)(C)C[C@H](N)C(=O)O; Cha = N[C@@H](CC1CCCCC1)C(=O)O; Tle = CC(C)(C)[C@H](N)C(=O)O; NHBn = c1ccc(CN*)cc1; OBn = c1ccc(CO*)cc1 A value given as a limit tells only on which side of the number the result lay.

For assay [1], the system named is Escherichia coli. The assay can be described thus: Minimum inhibitory concentration against Escherichia coli. Type of assay: functional. In short, it runs like this: (§1)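 E. coli ATCC 25922 or S. aureus ATCC 25923 grown to exponential phase in 2% Bacto Peptone water. Standard broth microdilution, inoculum 2 × 10^6 cfu/mL, in 1% Bacto Peptone water, overnight incubation at 37 °C. MIC read after incubation. Each peptide run in parallel from at least three independent dilutions, with gentamicin as internal standard.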

The subject of assay [2] is Staphylococcus aureus. Put plainly: Minimum inhibitory concentration against Staphylococcus aureus. The format is functional. A digest of the protocol:
as §1

What is called MIC is the lowest concentration that inhibits growth of the organism. A high value points to a need for much substance.

As to `NC(N)=NCCC[C@H](NC(=O)[C@@H](N)Cc1ccc(-c2ccccc2)cc1)C(=O)OCc1ccc(-c2ccccc2)cc1`, the values for the MIC in assay [1] and in assay [2] were 50 µg/mL (≈ 88.7 µM) and 5 µg/mL (≈ 8.87 µM), respectively.

As for `CC(C)NC(=O)[C@H](CCCN=C(N)N)NC(=O)[C@@H](N)Cc1c(C(C)(C)C)[nH]c2c(C(C)(C)C)cc(C(C)(C)C)cc12`, the MIC in assay [1] came to 50 µg/mL (≈ 87.7 µM); in assay [2], 7.5 µg/mL (≈ 13.2 µM).

With `C[C@H](N)C(=O)N[C@@H](CCCN=C(N)N)C(=O)OCc1ccc(-c2ccccc2)cc1`, the values for the MIC in assay [1] and in assay [2] were 300 µg/mL (≈ 729 µM) and 100 µg/mL (≈ 243 µM), respectively.

Take `NCCCC[C@H](N)CN[C@@H](Cc1c[nH]c2ccccc12)C(=O)OCc1ccccc1`: the MIC is greater than 300 µg/mL in assay [1] and 150 µg/mL (≈ 367 µM) in assay [2].

As for `NC(N)=NCCC[C@H](NC(=O)[C@@H](N)Cc1ccccc1)C(=O)OCc1ccc(-c2ccccc2)cc1`, the MIC in assay [1] stood at 100 µg/mL (≈ 205 µM); in assay [2], 12.5 µg/mL (≈ 25.6 µM).

For the molecule `CC(C)(C)c1cc(C(C)(C)C)c2[nH]c(C(C)(C)C)c(C[C@H](N)C(=O)N[C@@H](CCCNC(=N)N)C(=O)NCc3ccccc3)c2c1`, the figures for the minimal inhibitory concentration (MIC) in assay [1] and in assay [2] were 10 µg/mL (≈ 16.2 µM) and 2.5 µg/mL (≈ 4.05 µM), respectively.

In the case of `CC(C)(C)c1cc(C(C)(C)C)c2[nH]c(C(C)(C)C)c(C[C@H](N)C(=O)N[C@@H](CCCNC(=N)N)C(N)=O)c2c1`, the MIC was greater than 150 µg/mL in assay [1] and 15 µg/mL (≈ 28.4 µM) in assay [2].

As to `COC(=O)[C@H](CCCNC(=N)N)NC(=O)[C@@H](N)Cc1c(C(C)(C)C)[nH]c2c(C(C)(C)C)cc(C(C)(C)C)cc12`, the MIC in assay [1] was 30 µg/mL (≈ 55.3 µM); in assay [2], 5 µg/mL (≈ 9.21 µM).

For the molecule `NC(N)=NCCC[C@H](NC(=O)[C@@H](N)Cc1c2ccccc2cc2ccccc12)C(=O)NCc1ccccc1`, the MIC in assay [1] worked out at 150 µg/mL (≈ 294 µM); in assay [2], 20 µg/mL (≈ 39.2 µM).

For `NCCCC[C@H](N)C(=O)N[C@@H](Cc1c[nH]c2ccccc12)C(=O)OCc1ccccc1` (H-Lys-Trp-OBn), the results for the MIC in assay [1] and in assay [2] were greater than 200 µg/mL and 75 µg/mL (≈ 178 µM), respectively.

Consider `NCCCC[C@H](N)C(=O)N[C@H](Cc1c[nH]c2ccccc12)C(=O)OCc1ccccc1` (H-Lys-[dW]-OBn), for which the MIC in assay [1] was greater than 200 µg/mL; in assay [2] it was 50 µg/mL (≈ 118 µM).

With `NC(N)=NCCC[C@H](NC(=O)[C@@H](N)Cc1c[nH]c2ccccc12)C(=O)NCc1ccccc1` (H-Trp-Arg-NHBn), the MIC in assay [1] is greater than 300 µg/mL; in assay [2] it was 100 µg/mL (≈ 222 µM).

Take `NC(N)=NCCC[C@H](NC(=O)[C@@H](N)Cc1ccc(-c2ccccc2)cc1)C(=O)NCc1ccccc1` (H-[Bip]-Arg-NHBn): the values for the minimal inhibitory concentration (MIC) in assay [1] and in assay [2] were greater than 50 µg/mL and 15 µg/mL (≈ 30.8 µM), respectively.

Regarding `NC(N)=NCCC[C@H](NC(=O)[C@@H](N)Cc1ccc(-c2ccccc2)cc1)C(=O)OCc1ccccc1` (H-[Bip]-Arg-OBn), the MIC in assay [1] was 150 µg/mL (≈ 308 µM); in assay [2], 5 µg/mL (≈ 10.3 µM).

As for `COC(=O)[C@H](CCCN=C(N)N)NC(=O)[C@@H](N)Cc1ccc(-c2ccccc2)cc1` (H-[Bip]-Arg-OMe), the MIC is greater than 300 µg/mL in assay [1] and 150 µg/mL (≈ 365 µM) in assay [2].

As for `NC(N)=NCCC[C@H](NC(=O)[C@@H](N)CC1CCCCC1)C(=O)OCc1ccccc1` (H-[Cha]-Arg-OBn), the MIC in assay [1] was greater than 300 µg/mL; in assay [2], 100 µg/mL (≈ 239 µM).

With `CC(C)(C)c1ccc(C[C@H](N)C(=O)N[C@@H](CCCN=C(N)N)C(=O)OCc2ccccc2)cc1` (H-[Phe(4-tBu)]-Arg-OBn), the results for the MIC in assay [1] and in assay [2] were 200 µg/mL (≈ 428 µM) and 25 µg/mL (≈ 53.5 µM), respectively.

Turning to `COC(=O)[C@H](CCCN=C(N)N)NC(=O)[C@@H](N)Cc1ccc(C(C)(C)C)cc1` (H-[Phe(4-tBu)]-Arg-OMe), the MIC in assay [1] and in assay [2] was greater than 300 µg/mL in each case.

For `CC(C)(C)[C@H](N)C(=O)N[C@@H](CCCN=C(N)N)C(=O)OCc1ccccc1` (H-[Tle]-Arg-OBn), the MIC in assay [1] and in assay [2] was greater than 300 µg/mL each time.

Take `CC(C)(C)C[C@H](N)C(=O)N[C@@H](CCCN=C(N)N)C(=O)OCc1ccccc1` (H-[tBuAla]-Arg-OBn): the MIC in assay [1] and in assay [2] was greater than 300 µg/mL throughout.
